Experimental data reported in PubChem BioAssay AID624398 (The Scripps Research Institute Molecular Screening Center, 2012).
Calls of active or inactive are those of the source.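 Rule for the calls: active = estrogen-induced reporter signal reduced by at least 20%; inactive = reduction of reporter signal under 20%.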

tested on: not listed separately; assay: suppression of estradiol-induced ERE reporter expression – BG1Luc4E2 ovarian carcinoma cells, luminescence, set 2, counter-screen for AHR activator project, late-stage follow-up (AID 624398); details: BG1Luc4E2 ERE-luciferase, estradiol-induced, luminescence, 24 h; at 10 µM; active compounds read high
Outline: (§1)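 Assay system: 2xERE luciferase reporter | Also added: 1 nM estradiol | Compound dosing: Single 10 µM dose or series up to 100 µM nominal | Schedule: 24 h exposure at 37 °C | Technique: Luminescence after lysis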

Compound | inhibition
COc1ccc(Cl)cc1NC(=O)c1ccc(C(=O)Nc2cc(Cl)ccc2OC)nc1 | 79.6%
CCOc1ccccc1NC(=O)c1ccc(C(=O)Nc2ccccc2OCC)nc1 | -45.6% (inactive)
COc1ccc(O)c(-c2cc(-c3cccs3)[nH]n2)c1 | 43.1%
Cc1ccc(O)c(-c2cc(-c3ccccc3Cl)[nH]n2)c1 | 66.3%
Cc1csc(SCC(=O)Nc2ccccn2)n1 | 12.2% (inactive)
Nc1nc(Cl)cc(Nc2ccc(Oc3ccccc3)cc2)n1 | -6.3% (inactive)
Cc1cc(Nc2ccc(F)cc2)nc(N)n1 | 15.8% (inactive)
O=C(CSc1nc2ccccc2s1)Nc1ccc(Cl)cn1 | 38.8%
COc1ccc(Nc2cc(Cl)nc(N)n2)cc1 | -52.4% (inactive)
Cc1cc(Br)cc(C)c1Nc1ccnc(Nc2ccc(C#N)cc2)n1 | 92.9%
Cc1ccnc(NC(=O)CSc2nc3ccccc3s2)c1 | 16.1% (inactive)
COc1ccc(Nc2cc(Cl)nc(N)n2)cc1OC | -18.4% (inactive)
CN(Cc1cc(-c2cccs2)n[nH]1)Cc1coc2ccccc2c1=O | -31.1% (inactive)
COc1ccc(NC(=O)c2ccc(C(=O)Nc3ccc(OC)cc3OC)nc2)c(OC)c1 | 19.4% (inactive)
Cc1cccc(NC(=O)c2cc(-c3ccc(C)cc3O)n[nH]2)c1 | -95.6% (inactive)
COc1ccc(-c2cc(-c3ccc(C)cc3O)[nH]n2)cc1 | 40.9%
Cc1ccc(NC(=O)c2ccc(C(=O)Nc3ccc(C)cc3C)nc2)c(C)c1 | 33.6%
O=C(CSc1nc2ccccc2s1)Nc1ccccn1 | 79%
O=C(CSc1nc(-c2ccc(F)cc2)cs1)Nc1ccccn1 | -26.7% (inactive)
Cc1cccc(C)c1NC(=O)c1ccc(C(=O)Nc2c(C)cccc2C)nc1 | -12.6% (inactive)
CCOC(=O)c1c(C)nn(-c2cc(Cl)ccc2Cl)c1C | 29%
Nc1nc(Cl)cc(Nc2ccccc2F)n1 | 8% (inactive)

tested on: BG1Luc4E2 ERE-luciferase, estradiol-induced, luminescence, 24 h; assay: as above; details: not given
Outline: as §1

Compound | IC50 [µM]
Cc1ccc(-c2cc(-c3ccc(F)cc3)n[nH]2)c(O)c1 | 20
Cc1ccc(-c2cc(-c3ccc(Cl)cc3)n[nH]2)c(O)c1 | 30
